The values that follow come from ChEMBL document CHEMBL3124806, “Imidazopyridine-fused [1,3]-diazepinones: synthesis and antiproliferative activity” (Eur J Med Chem, 2014).

What is called inhibition is the change of the read-out against control, counted positive when it falls. A low value points to little suppression.

Assay [1] is filed under the species Ovis aries. Nature of the assay: Inhibition of sheep brain tubulin polymerization at 100 uM after 40 mins by DAPI staining-based fluorescence assay. A digest of the protocol: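 Microtubular protein was purified from sheep brain by two assembly/disassembly cycles (37 °C/0 °C) in MES buffer (100 mM MES pH 6.6, 1 mM EGTA, 0.5 mM MgCl₂). Compound in DMSO was added to 10 µM tubulin with 10 µM DAPI and incubated 40 min at RT. GTP (1 mM) was then added, and assembly was followed by DAPI fluorescence at 37 °C.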

Assay [2] relates to MDA-MB-435. Briefly: Cytotoxicity against human MDA-MB-435 cells assessed as cell growth at 10 uM after 48 hrs by MTT assay relative to untreated control. The format is functional. The settings on record: MDA-MB-435, 48 h, read-out: Activity. A digest of the protocol: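 Melanoma lines grown at 37 °C in humidified 5% CO2: MDA-MB-435 in DMEM/Ham's F12 1:1 with 10% FCS and antibiotics, SK-MEL-2 in RPMI-1640 with 10% FCS. Cells plated 24 h, then exposed 48 h to 100–0.01 µM (dilutions from fresh 100 µM stock in medium). MTT 0.5 mg/mL added for 4 h, crystals dissolved in EtOH/DMSO 1:1, absorbance read at 540 nm. Mean ± SD of three independent experiments.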
On the technique in general: Tetrazolium dyes change colour on reduction, which living cells bring about.

Regarding `C[C@@H]1NC(c2ccc([N+](=O)[O-])cc2)=Nc2nc3ccccn3c2C1=O`, the inhibition in assay [1] came out at 30%. For the same compound, the growth at 10 µM in assay [2] was found to be 99%.

Take `C[C@@H]1NC(=O)Nc2nc3ccccn3c2C1=O`: the inhibition in assay [1] turned out to be 8%. In addition, in assay [2], the growth at 10 µM turned out to be 86%.
